Results from paper PMC9996623 (ACS Omega, 2023).

Experiments:
[1] = biological target: HIV-1 integrase (Human immunodeficiency virus type 1 group M subtype B, UniProt P04585); assay: HIV-1 integrase strand transfer; type: biochemical; settings: for inhibition at 10 µM: read-out: %ST inhibition (percentage inhibition of strand transfer activity of integrase enzyme), 10 μM dose, WT (wild-type) integrase; for fold increase in %ST inhibition compared to 10a: versus 10a
[2] = tested on: TZM-bl cells; assay: MTT cytotoxicity assay on TZM-bl cells; type: cell-based; settings: IC50 values at 48 h, 3.125 to 200 μM
How it was run: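 Medium with compound removed; MTT reagent (5 mg/mL) added for 4 h; formazan dissolved in DMSO with shaking; absorbance read at 570 nm against a 630 nm reference. Percent viability plotted versus concentration.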

| inhibition at 10 µM [1] [%] | Structure (SMILES) | also measured |
| --- | --- | --- |
| 14 | Cn1cc(-c2ccccc2)c2ccc(Cl)nc21 [10a, 6-Chloro-1-methyl-3-phenyl-1H-pyrrolo[2,3-b]pyridine] | – |
| 41 | Cc1ccc(-c2cn(C)c3nc(Cl)ccc23)cc1 [10b, 6-Chloro-1-methyl-3-(p-tolyl)-1H-pyrrolo[2,3-b]pyridine] | fold increase in %ST inhibition compared to 10a ([1]; 10 μM dose): ~3 fold |
| 19.4 | Cc1cccc(-c2cn(C)c3nc(Cl)ccc23)c1 [10c, 6-Chloro-1-methyl-3-(m-tolyl)-1H-pyrrolo[2,3-b]pyridine] | – |
| 56 | COc1ccc(-c2cn(C)c3nc(Cl)ccc23)cc1 [10d, 6-Chloro-3-(4-methoxyphenyl)-1-methyl-1H-pyrrolo[2,3-b]pyridine] | – |
| 38.3 | Cn1cc(-c2ccc(F)cc2)c2ccc(Cl)nc21 [10e, 6-Chloro-3-(4-fluorophenyl)-1-methyl-1H-pyrrolo[2,3-b]pyridine] | – |
| 48.3 | Cn1cc(-c2cc(C(F)(F)F)cc(C(F)(F)F)c2)c2ccc(Cl)nc21 [10f, 3-(3,5-Bis(trifluoromethyl)phenyl)-6-chloro-1-methyl-1H-pyrrolo[2,3-b]pyridine] | – |
| 54 | Cn1cc(-c2ccc3c(c2)OCO3)c2ccc(Cl)nc21 [10h, 3-(Benzo[d][1,3]dioxol-5-yl)-6-chloro-1-methyl-1H-pyrrolo[2,3-b]pyridine] | – |
| 39.3 | COc1ccc(-c2ccc3c(-c4ccccc4)cn(C)c3n2)cc1 [11a, 6-(4-Methoxyphenyl)-1-methyl-3-phenyl-1H-pyrrolo[2,3-b]pyridine] | fold increase in %ST inhibition compared to 10a ([1]; 10 μM dose): ~2 fold |
| 51.7 | Cc1ccc(-c2ccc3c(-c4ccccc4)cn(C)c3n2)cc1 [11b, 1-Methyl-3-phenyl-6-(p-tolyl)-1H-pyrrolo[2,3-b]pyridine] | – |
| 36.4 | Cn1cc(-c2ccccc2)c2ccc(-c3cc(C(F)(F)F)cc(C(F)(F)F)c3)nc21 [11c, 6-(3,5-Bis(trifluoromethyl)phenyl)-1-methyl-3-phenyl-1H-pyrrolo[2,3-b]pyridine] | – |
| 72 | COc1ccc(-c2ccc3c(-c4ccc(F)cc4F)cn(C)c3n2)cc1 [11d, 3-(2,4-Difluorophenyl)-6-(4-methoxyphenyl)-1-methyl-1H-pyrrolo[2,3-b]pyridine] | – |
| 41.6 | Cn1cc(-c2ccccc2)c2ccc(-c3ccsc3)nc21 [11e, 1-Methyl-3-phenyl-6-(thiophen-3-yl)-1H-pyrrolo[2,3-b]pyridine] | – |
| 71 | Cn1cc(-c2ccc3c(c2)OCO3)c2ccc(-c3ccncc3)nc21 [11f, 3-(Benzo[d][1,3]dioxol-5-yl)-1-methyl-6-(pyridin-4-yl)-1H-pyrrolo[2,3-b]pyridine] | IC50 in TZM-bl [2]: minimal cytotoxicity; fold increase in %ST inhibition comparing 10h and 11f ([1]; 10 μM dose, versus 10h): ~1.3 fold |
| 15.9 | COc1ccc(Cn2cc(-c3ccsc3)c3ccc(-c4ccncc4)nc32)cc1 [12a, 1-(4-Methoxybenzyl)-6-(pyridin-4-yl)-3-(thiophen-3-yl)-1H-pyrrolo[2,3-b]pyridine] | – |
| 24.1 | COc1ccc(Cn2cc(-c3ccc4c(c3)OCO4)c3ccc(-c4ccc5ccccc5c4)nc32)cc1 [12b, 3-(Benzo[d][1,3]dioxol-5-yl)-1-(4-methoxybenzyl)-6-(naphthalen-2-yl)-1H-pyrrolo[2,3-b]pyridine] | – |
| 82 | Cc1nnc(C(=O)NC(C)(C)c2nc(C(=O)NCc3ccc(F)cc3)c(O)c(=O)n2C)o1 [RAL, Raltegravir, reference compound] | – |
